Measurements of several laboratories.
Each line is one published result; the experiments were not run side by side.
Target: Protein kinase C theta type (PRKCQ, Homo sapiens, UniProt Q04759)

| SMILES | test | conditions | remaining binding [%] |
| --- | --- | --- | --- |
| Cc1cc(NC(=O)c2cccc(S(F)(F)(F)(F)F)c2)cc(-n2ccn3nc(-c4cccnc4)cc23)c1 | cell-free assay, competition with immobilised ligand | 1 µM | 60.3 |
| O=C(NCCCN1CCOCC1)c1ccc(Nc2nccc(-c3cc4ccccc4s3)n2)cc1 | binding, competition with immobilised ligand | 1 µM | 100 |
| CN(C)c1ncc(F)c(-c2cnn3ncccc23)n1 | binding | 1 µM | 100 |
| O=C(c1ccc(Nc2ncc(Cl)c(-c3ccc(Cl)s3)n2)cc1)N1CCC(N2CCCC2)CC1 | binding, competition with immobilised ligand | 1 µM | 60 |
| CN(C)c1nccc(-c2cnn3ncccc23)n1 | binding | 1 µM | 88 |
| O=C(Nc1ccc(Oc2ccc(F)cc2)cc1)N1CCc2ncccc2[C@H]1c1ccc(F)cc1 | cell-free assay, competition with immobilised ligand | 1 µM | 95 |
| N[C@@H]1CCN(c2nccc(-c3cnn4ncccc34)n2)C1 | binding | 1 µM | 100 |
| O=C(Nc1c[nH]nc1C(=O)NC1CCNCC1)c1cc(F)cc(F)c1 | binding, competition with immobilised ligand | 1 µM | 100 |
| COc1cnc(Nc2cccc(S(N)(=O)=O)c2)nc1N1CCN(c2ccccc2)C(=O)C1 | binding, competition with immobilised ligand | 1 µM | 100 |
| CS(=O)(=O)N1CCCC(NC(=O)[C@H](CCC2CCCCC2)NC(=O)c2ccc(CNC(=O)c3cnc4ccccn34)cc2)C1 (stereo partly shown) | cell-free assay, competition with immobilised ligand | 0.1 µM | 97 |
| C[C@H]1CCN(c2nccc(-c3cnn4ncccc34)n2)C1 | binding | 1 µM | 100 |
| C[C@@H](c1ccc(-n2cnc3c(N)ncnc32)cc1)N1CCc2nn(C)c(Cc3ccccc3)c2C1=O | binding, competition with immobilised ligand | 0.1 µM | 100 |
| Nc1c(C(=O)NCc2ccc(C(=O)NCCCC3CCCCC3)cc2)cnn1-c1ccccc1 | cell-free assay, competition with immobilised ligand | 0.1 µM | 100 |
| COc1ccnn2ncc(-c3ccnc(N(C)C)n3)c12 | binding | 1 µM | 81 |
| CN(C)CC#Cc1ccc(OCCCc2sc(N3CCc4cccc(C(=O)Nc5nc6ccccc6s5)c4C3)nc2C(=O)O)c(F)c1 | cell-free assay, competition with immobilised ligand | 1 µM | 92 |
| c1cnn2ncc(-c3ccnc(N4CCC45COC5)n3)c2c1 | binding | 1 µM | 86 |
| O=C(c1ccc(Nc2ncc(Cl)c(-c3cc4ccccc4s3)n2)cc1)N1CCC(N2CCCC2)CC1 | binding, competition with immobilised ligand | 1 µM | 23 |
| O=C(NC[C@@H]1[C@H]2CN(C(=O)OCc3cc(C(F)(F)F)cc(C(F)(F)F)c3)C[C@@H]12)c1ccc2[nH]nnc2c1 | cell-free assay, competition with immobilised ligand | 1 µM | 100 |
| CNC(=O)[C@@H]1CC[C@@H](n2c(-c3ccc4cnccc4c3)nc3ccc(C(=O)NCc4cccc(C(N)=O)c4)cc32)C1 | binding, competition with immobilised ligand | 1 µM | 63 |
| C[C@@H]1CN(c2cc(-c3nn(C)c4ccc(OC5(C)CC5)cc34)ncn2)C[C@H](C)O1 | cell-free assay, competition with immobilised ligand | 1 µM | 91 |
| CN(CCCC(F)(F)F)c1nccc(-c2cnn3ncccc23)n1 | binding | 1 µM | 100 |
| CCN1CCN(Cc2ccc(C(=O)Nc3ccc(C)c(Oc4ccc5c(c4)CC(=O)N5)c3)cc2C(F)(F)F)CC1 | binding, competition with immobilised ligand | 1 µM | 100 |
